Results as given in ChEMBL document CHEMBL4385671, “Discovery of small molecule inhibitors of human uridine-cytidine kinase 2 by high-throughput screening” (Bioorg Med Chem Lett, 2019).
Active and inactive are the calls of the source.

How the values were obtained:
[1] = molecular target: T1, Uridine-cytidine kinase 2 (Homo sapiens, UniProt Q9BZX2); test: Inhibition of C-terminally His6-tagged human UCK2 expressed in Escherichia coli BL21(DE3) cells incubated for 15 mins before ATP addition and measured after 60 mins by ADP-Glo kinase assay based HTS assay
T1 sequence (Q9BZX2 whole entry): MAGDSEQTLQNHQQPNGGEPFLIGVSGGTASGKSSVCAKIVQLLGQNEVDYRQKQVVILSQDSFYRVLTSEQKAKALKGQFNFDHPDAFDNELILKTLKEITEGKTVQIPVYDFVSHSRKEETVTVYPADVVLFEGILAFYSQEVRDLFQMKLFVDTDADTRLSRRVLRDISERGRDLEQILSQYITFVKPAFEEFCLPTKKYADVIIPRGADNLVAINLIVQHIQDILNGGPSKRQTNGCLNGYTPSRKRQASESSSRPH
Method in brief: (§1)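 His6-tagged UCK2 (C-terminal tag), purified by Ni-NTA then ion exchange; UCK2 phosphorylates uridine with ATP and ADP-Glo measures the ADP formed, after depleting leftover ATP, as luciferase luminescence. Run in 1536-well format with 0.5 mg/mL BSA, DMSO up to 3%. Primary screen at 33 μM with hit cut-off of 3 SD of the negative control. Confirmation used 8 half-log concentrations, 0.05–167 µM.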

[2] = molecular target: Dihydroorotate dehydrogenase (quinone), mitochondrial (Homo sapiens) (UniProt Q02127); test: Inhibition of DHODH in human K562 cells assessed as increase in uridine salvage at 200 nM incubated for 24 hrs by 5-ethynyl-uridine incorporation assay; format: cell-based
[3] = molecular target: T1, Uridine-cytidine kinase 2; test: Inhibition of C-terminally His6-tagged human UCK2 expressed in Escherichia coli BL21(DE3) cells incubated for 15 mins before ATP addition and measured after 60 mins by ADP-Glo kinase assay; method in brief: as §1
[4] = molecular target: T2, Uridine-cytidine kinase 2 (Homo sapiens) (UniProt Q9BZX2); test: Inhibition of UCK2 in human K562 cells assessed as inhibition of uridine salvage at 50 uM incubated for 24 hrs by 5-ethynyl-uridine incorporation assay; format: cell-based
T2 sequence (whole entry): T1 sequence (Q9BZX2 whole entry)
Method in brief: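 K562 cells were given compound at 50 µM with 50 µM 5-ethynyl-uridine (5-EU). 5-EU incorporated into cellular RNA was quantified by click chemistry with a fluorescent probe. Dipyridamole at 20 µM served as control.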

[5] = molecular target: T1, Uridine-cytidine kinase 2; test: Non-competitive inhibition of C-terminally His6-tagged human UCK2 expressed in Escherichia coli BL21(DE3) cells using uridine, phosphoenolpyruvate, NADH and varying ATP level by spectrophotometry based pyruvate kinase and lactate dehydrogenase coupled enzyme assay
Method in brief: (§2)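 Continuous coupled assay of purified C-terminally His6-tagged UCK2. Substrate titration was done with either uridine or ATP varied, at inhibitor 0, 0.5, 1.5 or 4.5 µM. Ki was derived from kinetic analysis of these titrations.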

[6] = molecular target: T1, Uridine-cytidine kinase 2; test: Non-competitive inhibition of C-terminally His6-tagged human UCK2 expressed in Escherichia coli BL21(DE3) cells using phosphoenolpyruvate, NADH and varying uridine level by spectrophotometry based pyruvate kinase and lactate dehydrogenase coupled enzyme assay; method in brief: as §2
[7] = molecular target: T3, UMP-CMP kinase (Homo sapiens) (UniProt P30085); test: Inhibition of CMPK1 (unknown origin) by ADP-Glo kinase assay
T3 sequence (whole entry): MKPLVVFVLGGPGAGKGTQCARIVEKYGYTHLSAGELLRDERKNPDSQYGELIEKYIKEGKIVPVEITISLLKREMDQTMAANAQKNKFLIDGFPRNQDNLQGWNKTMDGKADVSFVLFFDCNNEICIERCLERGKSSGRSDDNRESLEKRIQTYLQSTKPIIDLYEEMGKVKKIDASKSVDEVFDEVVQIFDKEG

Dihydroorotate dehydrogenase (quinone), mitochondrial (Homo sapiens), sequence (Q02127 whole entry): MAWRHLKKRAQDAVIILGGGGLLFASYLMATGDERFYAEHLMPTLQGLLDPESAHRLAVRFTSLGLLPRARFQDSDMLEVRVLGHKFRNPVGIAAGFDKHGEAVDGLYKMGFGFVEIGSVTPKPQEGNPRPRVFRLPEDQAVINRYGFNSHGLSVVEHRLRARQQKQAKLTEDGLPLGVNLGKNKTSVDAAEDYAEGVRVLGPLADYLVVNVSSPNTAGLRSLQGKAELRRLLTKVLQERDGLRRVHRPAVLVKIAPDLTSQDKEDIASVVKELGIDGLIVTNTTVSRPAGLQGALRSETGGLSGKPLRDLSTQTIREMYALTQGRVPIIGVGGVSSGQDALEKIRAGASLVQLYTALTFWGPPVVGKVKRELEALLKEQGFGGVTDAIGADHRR

Compound | IC50 [1] [µM] | IC50 ([3]; read-out: IC50) [µM] | inhibition [4] | other results
O=C(N[C@@H]1CCCc2c1[nH]c1ccc(Cl)cc21)c1ccccn1 | – | – | – | inhibition [2]: Active
COc1cccc2c1Oc1nc(-c3ccc(C)cc3)nc(SCC(=O)Nc3cccc(C(=O)O)c3)c1C2 | – | 11.8 | 14.9% | –
Cc1ccc(-c2nc3c(c(SCC(=O)Nc4cccc(C(=O)O)c4)n2)Cc2cccc(C)c2O3)cc1 | 52 | 3.8 | 51.7% | Ki [5]: 1 µM; Ki [6]: 3.5 µM
Cc1ccc(-c2nc3c(c(SCC(=O)Nc4ccccc4)n2)Cc2cccc(C)c2O3)cc1 | – | 26.8 | inactive | –
O=C(CSCn1[nH]nc2c(=O)nc(Cc3ccc(F)cc3)nc1-2)Nc1ccc(F)cc1 | – | – | – | IC50 [3]: Not Active
COc1cccc(NC(=O)CSCn2[nH]nc3c(=O)nc(Cc4ccc(F)cc4)nc2-3)c1 | – | – | – | IC50 [3]: Not Active

Second part, led by results:

IC50 [1] [µM] | IC50 ([3]; read-out: IC50) [µM] | inhibition [4] | Compound | other results
80 | – | – | COc1ccccc1NC(=O)CSc1nc(-c2ccc(C(C)(C)C)cc2)c(C#N)c(=O)[nH]1 | –
138 | – | – | CC(C)(C)c1ccc(-c2nc(SCC(=O)Nc3ccc(Cl)cc3)[nH]c(=O)c2C#N)cc1 | –
– | 4.7 | 49.6% | Cc1cccc2c1Oc1nc(-c3ccccc3)nc(SCC(=O)Nc3cccc(C(=O)O)c3)c1C2 | –
18.9 | 48 | 41.5% | Cc1cc(C)cc(NC(=O)CSCn2[nH]nc3c(=O)nc(Cc4ccc(F)cc4)nc2-3)c1 | Ki [5]: 31 µM; Ki [6]: 50 µM; inhibition [7]: inactive
166 | – | – | O=C(CSc1nc(-c2ccc(O)cc2)nc2c1Cc1ccccc1O2)Nc1cccc(C(=O)O)c1 | –
– | – | 26.3% | Cc1ccccc1NC(=O)CSCn1[nH]nc2c(=O)nc(Cc3ccc(F)cc3)nc1-2 | –
9.2 | 16.4 to 16.6 | 31.3% | O=C(CSc1nc2n(-c3ccc(F)cc3)[nH]cc-2c(=O)n1)Nc1ccc(Br)cc1 | Ki [5]: 12 µM; Ki [6]: 13 µM
166 | – | – | O=C(CSc1nc(-c2ccc(F)cc2)nc2c1Cc1ccccc1O2)Nc1cccc(C(=O)O)c1 | –
